According to ChEMBL document CHEMBL1157465, “Design, synthesis, and biological evaluation of novel 3-aryl-4-(1H-indole-3yl)-1,5-dihydro-2H-pyrrole-2-ones as vascular endothelial growth factor receptor (VEGF-R) inhibitors” (J Med Chem, 2008):

Legend:
[1] = biological target: Insulin-like growth factor 1 receptor (Homo sapiens, UniProt P08069); assay: Inhibition of human recombinant IGF1R
In short: (§1)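 Human kinases expressed in Sf9 cells via baculovirus as GST or His fusions and affinity purified. 33PanQinase assay in 60 mM HEPES-NaOH pH 7.5, 3 mM MgCl2, 3 mM MnCl2, 3 µM orthovanadate, 1.2 mM DTT, 1 µM [γ-33P]ATP, 1% DMSO; 30 °C, 80 min. Substrates: poly(Glu,Tyr) 4:1 for ERBB2, IGF1-R and SRC; poly(Ala,Glu,Lys,Tyr) 6:2:5:1 for FLT3. IC50 from 10 concentrations by scintillation counting.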

[2] = biological target: Epidermal growth factor receptor (Homo sapiens, UniProt P00533); assay: Inhibition of human recombinant EGFR
[3] = biological target: Ephrin type-B receptor 4 (Homo sapiens, UniProt P54760); assay: Inhibition of human recombinant EPHB4
In short: (§2)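 Recombinant human tyrosine kinases (EPHB4, TIE2, VEGF-R2, VEGF-R3), expressed in Sf9 insect cells as GST- or His-fusions, with poly(Glu,Tyr) 4:1 as substrate. Conditions: 1 µM [γ-33P]ATP, pH 7.5 HEPES buffer with Mg/Mn, DTT and vanadate, 30 °C for 80 min, 1% DMSO. Ten concentrations were tested and IC50 came from scintillation counting of incorporated 33P.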

[4] = biological target: Proto-oncogene tyrosine-protein kinase Src (Homo sapiens, UniProt P12931); assay: Inhibition of human recombinant SRC; in short: as §1
Proto-oncogene tyrosine-protein kinase Src, sequence (P12931 2-536 limits assumed): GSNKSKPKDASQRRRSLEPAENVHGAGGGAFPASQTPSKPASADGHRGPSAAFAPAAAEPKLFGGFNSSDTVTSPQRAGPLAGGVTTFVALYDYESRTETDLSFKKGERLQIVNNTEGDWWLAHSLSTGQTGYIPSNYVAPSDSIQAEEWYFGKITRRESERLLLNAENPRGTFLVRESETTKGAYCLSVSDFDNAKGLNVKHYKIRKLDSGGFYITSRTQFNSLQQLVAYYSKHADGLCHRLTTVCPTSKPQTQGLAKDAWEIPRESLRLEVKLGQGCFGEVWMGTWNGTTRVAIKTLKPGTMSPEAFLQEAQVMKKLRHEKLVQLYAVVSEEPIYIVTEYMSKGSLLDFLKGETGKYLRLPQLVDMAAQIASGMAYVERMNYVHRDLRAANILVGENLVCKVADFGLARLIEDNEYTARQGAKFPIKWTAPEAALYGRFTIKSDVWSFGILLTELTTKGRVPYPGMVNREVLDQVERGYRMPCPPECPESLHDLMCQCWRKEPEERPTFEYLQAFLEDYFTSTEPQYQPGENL

[5] = biological target: Vascular endothelial growth factor receptor 2 (Homo sapiens, UniProt P35968); assay: Inhibition of human recombinant VEGFR2; in short: as §2
Vascular endothelial growth factor receptor 2, sequence (P35968 whole entry): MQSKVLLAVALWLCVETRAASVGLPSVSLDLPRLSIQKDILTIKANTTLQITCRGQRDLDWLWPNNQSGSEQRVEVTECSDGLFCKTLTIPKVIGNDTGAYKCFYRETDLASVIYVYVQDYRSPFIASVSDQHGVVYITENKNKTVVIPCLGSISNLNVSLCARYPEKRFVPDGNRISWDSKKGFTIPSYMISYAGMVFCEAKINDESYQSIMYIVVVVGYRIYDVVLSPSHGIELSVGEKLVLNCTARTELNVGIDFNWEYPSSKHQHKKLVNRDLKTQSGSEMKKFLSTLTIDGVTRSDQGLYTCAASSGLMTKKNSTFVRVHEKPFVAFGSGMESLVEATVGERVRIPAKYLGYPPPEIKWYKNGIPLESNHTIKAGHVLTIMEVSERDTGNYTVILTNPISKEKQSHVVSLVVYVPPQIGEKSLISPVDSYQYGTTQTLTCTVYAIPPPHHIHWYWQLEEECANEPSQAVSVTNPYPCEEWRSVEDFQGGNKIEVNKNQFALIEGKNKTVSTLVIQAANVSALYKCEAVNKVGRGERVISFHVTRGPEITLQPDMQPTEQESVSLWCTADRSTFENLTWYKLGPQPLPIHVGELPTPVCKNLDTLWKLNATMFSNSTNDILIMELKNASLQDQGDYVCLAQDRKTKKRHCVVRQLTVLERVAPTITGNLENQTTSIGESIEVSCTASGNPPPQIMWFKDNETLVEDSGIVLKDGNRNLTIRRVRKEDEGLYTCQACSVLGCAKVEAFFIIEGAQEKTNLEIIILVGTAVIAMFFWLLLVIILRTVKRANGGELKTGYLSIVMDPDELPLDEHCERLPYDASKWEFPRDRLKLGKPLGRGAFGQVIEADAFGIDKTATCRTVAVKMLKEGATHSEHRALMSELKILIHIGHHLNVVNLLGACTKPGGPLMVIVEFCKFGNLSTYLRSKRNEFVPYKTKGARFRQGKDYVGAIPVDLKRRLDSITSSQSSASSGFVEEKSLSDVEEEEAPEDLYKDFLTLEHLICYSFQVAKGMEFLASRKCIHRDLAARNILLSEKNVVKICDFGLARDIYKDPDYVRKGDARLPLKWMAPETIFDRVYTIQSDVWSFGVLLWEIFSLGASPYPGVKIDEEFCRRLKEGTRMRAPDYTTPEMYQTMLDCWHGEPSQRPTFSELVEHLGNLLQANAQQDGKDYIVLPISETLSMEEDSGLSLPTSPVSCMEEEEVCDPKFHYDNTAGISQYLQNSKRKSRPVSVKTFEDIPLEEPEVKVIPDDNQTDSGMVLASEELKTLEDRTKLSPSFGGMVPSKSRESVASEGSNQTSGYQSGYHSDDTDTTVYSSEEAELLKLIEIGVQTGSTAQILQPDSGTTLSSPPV

[6] = biological target: Vascular endothelial growth factor receptor 3 (Homo sapiens, UniProt P35916); assay: Inhibition of human recombinant VEGFR3; in short: as §2
Vascular endothelial growth factor receptor 3, sequence (P35916 whole entry): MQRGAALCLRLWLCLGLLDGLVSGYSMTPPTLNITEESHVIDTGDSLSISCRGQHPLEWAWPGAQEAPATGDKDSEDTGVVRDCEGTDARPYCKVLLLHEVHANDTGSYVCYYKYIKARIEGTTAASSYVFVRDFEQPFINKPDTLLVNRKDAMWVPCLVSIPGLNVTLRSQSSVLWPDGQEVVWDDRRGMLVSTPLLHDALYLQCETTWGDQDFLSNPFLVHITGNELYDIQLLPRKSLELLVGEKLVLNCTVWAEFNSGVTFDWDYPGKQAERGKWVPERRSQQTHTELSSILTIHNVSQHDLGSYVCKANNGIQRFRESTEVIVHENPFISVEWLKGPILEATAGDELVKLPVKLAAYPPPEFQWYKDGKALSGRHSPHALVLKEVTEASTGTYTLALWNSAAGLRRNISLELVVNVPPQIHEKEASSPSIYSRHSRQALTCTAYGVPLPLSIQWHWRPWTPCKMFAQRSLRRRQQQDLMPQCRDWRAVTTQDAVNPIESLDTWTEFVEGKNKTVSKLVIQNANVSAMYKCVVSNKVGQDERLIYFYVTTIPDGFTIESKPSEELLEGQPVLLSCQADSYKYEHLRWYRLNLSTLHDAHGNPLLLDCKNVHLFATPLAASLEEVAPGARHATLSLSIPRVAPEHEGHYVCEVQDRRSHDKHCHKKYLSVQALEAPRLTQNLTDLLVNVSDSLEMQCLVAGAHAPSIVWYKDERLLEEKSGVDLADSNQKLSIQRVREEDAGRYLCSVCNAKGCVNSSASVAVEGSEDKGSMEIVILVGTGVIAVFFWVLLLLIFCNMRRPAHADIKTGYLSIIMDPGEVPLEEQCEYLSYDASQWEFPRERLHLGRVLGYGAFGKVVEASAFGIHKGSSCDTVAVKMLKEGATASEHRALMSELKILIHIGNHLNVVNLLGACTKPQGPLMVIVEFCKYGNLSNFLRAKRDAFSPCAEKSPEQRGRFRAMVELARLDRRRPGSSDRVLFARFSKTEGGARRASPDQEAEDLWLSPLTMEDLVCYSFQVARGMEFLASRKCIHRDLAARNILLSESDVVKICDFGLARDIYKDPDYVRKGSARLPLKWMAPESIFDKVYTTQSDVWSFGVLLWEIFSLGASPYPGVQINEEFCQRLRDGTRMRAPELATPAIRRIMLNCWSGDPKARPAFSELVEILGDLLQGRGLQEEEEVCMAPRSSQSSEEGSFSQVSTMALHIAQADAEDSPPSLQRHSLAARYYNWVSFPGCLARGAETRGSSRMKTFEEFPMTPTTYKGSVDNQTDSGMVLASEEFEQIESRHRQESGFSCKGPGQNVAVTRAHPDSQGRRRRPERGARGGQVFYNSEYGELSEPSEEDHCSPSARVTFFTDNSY

[7] = biological target: T1, Receptor-type tyrosine-protein kinase FLT3 (Homo sapiens, UniProt P36888); assay: Inhibition of human recombinant FLT3; in short: as §1
T1 sequence (P36888 whole entry): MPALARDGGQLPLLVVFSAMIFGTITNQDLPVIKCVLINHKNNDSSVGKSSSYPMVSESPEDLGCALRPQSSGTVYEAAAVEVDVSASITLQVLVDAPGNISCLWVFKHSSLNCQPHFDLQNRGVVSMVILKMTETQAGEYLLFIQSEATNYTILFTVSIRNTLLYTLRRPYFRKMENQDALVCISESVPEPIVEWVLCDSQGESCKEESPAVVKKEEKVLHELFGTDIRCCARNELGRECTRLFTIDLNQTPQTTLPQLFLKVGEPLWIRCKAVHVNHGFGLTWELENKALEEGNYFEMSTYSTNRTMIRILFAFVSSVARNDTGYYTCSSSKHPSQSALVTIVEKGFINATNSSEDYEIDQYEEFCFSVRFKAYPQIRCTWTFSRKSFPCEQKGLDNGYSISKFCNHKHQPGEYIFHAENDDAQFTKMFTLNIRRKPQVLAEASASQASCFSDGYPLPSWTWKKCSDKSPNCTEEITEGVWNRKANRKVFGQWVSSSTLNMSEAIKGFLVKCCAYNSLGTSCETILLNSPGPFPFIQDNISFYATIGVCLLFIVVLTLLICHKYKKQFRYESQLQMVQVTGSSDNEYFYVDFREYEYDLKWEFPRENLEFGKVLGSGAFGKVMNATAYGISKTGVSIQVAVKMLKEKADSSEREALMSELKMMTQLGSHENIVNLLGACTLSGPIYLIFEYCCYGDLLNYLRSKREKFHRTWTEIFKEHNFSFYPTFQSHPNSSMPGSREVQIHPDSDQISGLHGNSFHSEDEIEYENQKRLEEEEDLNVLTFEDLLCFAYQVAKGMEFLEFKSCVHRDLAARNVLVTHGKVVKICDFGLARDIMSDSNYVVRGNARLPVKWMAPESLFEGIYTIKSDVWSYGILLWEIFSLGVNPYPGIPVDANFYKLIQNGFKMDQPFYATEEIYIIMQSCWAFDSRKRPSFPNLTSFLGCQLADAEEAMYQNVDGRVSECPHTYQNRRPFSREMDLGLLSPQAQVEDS

[8] = biological target: Angiopoietin-1 receptor (Homo sapiens, UniProt Q02763); assay: Inhibition of human recombinant TIE2; in short: as §2
[9] = species: Homo sapiens; assay: Antiangiogenic activity in VEGF-induced HLMEC assessed as sprouts per bead at 1.3 uM after 24 hrs by sprouting assay; format: functional
In short: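 HLMEC seeded on cytodex-3 microcarrier beads and embedded in 3D fibrinogen gel with 20 ng/mL VEGF plus compound at a final 1.3 or 2.6 µM (from 1 mM DMSO stock). Gel polymerised with 0.65 U/mL thrombin and overlaid with MCDB131, 5% FCS, 5% human serum and 200 U/mL Trasylol. Negative control: gel without growth factors. After 24 h, fixed in 1% PFA; sprouts per 50 beads counted microscopically. Triplicates per condition, n = 9 experiments.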

[10] = species: Homo sapiens; assay: Induction of apoptosis in HDMEC at 2.1 uM after 5 hrs; format: functional
In short: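 Positive-control condition: HDMEC treated 5 h at 2.1 µM. Adherent cells plus supernatant stained for cleaved caspase-3 and analysed by FACS as percent apoptotic cells. Repeated three times.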

[11] = biological target: Receptor tyrosine-protein kinase erbB-2 (Homo sapiens, UniProt P04626); assay: Inhibition of human recombinant ERBB2; in short: as §1
[12] = biological target: Casein kinase II subunit alpha (Homo sapiens, UniProt P68400); assay: Inhibition of human recombinant CK2A1
Casein kinase II subunit alpha, sequence (P68400 whole entry, the tested form may be a part): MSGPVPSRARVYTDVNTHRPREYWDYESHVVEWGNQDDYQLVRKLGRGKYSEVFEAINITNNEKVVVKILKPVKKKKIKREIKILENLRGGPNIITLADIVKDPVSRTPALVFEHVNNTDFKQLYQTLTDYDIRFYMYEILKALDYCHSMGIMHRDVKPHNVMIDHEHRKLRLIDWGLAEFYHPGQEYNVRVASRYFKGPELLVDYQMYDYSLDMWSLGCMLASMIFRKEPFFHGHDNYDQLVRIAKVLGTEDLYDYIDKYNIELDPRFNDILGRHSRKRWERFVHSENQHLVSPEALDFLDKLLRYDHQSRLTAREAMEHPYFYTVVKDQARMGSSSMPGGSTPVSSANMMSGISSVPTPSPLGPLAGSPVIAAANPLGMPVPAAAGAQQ
In short: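 Human kinases expressed in Sf9 cells by baculovirus as GST or His fusions and affinity purified. Radiometric 33PanQinase assay: 60 mM HEPES-NaOH pH 7.5, 3 mM MgCl2, 3 mM MnCl2, 3 µM orthovanadate, 1.2 mM DTT, 1 µM [γ-33P]ATP, 50-400 ng enzyme, 1% DMSO; 30 °C, 80 min. Substrates: B-Raf-VE, MEK1 KM; CDK2/CycA, histone H1; CK2-A1, casein; COT, autophosphorylation. IC50 from 10 concentrations; 33Pi incorporation by scintillation.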

Insulin-like growth factor 1 receptor, sequence (P08069 31-736 limits assumed): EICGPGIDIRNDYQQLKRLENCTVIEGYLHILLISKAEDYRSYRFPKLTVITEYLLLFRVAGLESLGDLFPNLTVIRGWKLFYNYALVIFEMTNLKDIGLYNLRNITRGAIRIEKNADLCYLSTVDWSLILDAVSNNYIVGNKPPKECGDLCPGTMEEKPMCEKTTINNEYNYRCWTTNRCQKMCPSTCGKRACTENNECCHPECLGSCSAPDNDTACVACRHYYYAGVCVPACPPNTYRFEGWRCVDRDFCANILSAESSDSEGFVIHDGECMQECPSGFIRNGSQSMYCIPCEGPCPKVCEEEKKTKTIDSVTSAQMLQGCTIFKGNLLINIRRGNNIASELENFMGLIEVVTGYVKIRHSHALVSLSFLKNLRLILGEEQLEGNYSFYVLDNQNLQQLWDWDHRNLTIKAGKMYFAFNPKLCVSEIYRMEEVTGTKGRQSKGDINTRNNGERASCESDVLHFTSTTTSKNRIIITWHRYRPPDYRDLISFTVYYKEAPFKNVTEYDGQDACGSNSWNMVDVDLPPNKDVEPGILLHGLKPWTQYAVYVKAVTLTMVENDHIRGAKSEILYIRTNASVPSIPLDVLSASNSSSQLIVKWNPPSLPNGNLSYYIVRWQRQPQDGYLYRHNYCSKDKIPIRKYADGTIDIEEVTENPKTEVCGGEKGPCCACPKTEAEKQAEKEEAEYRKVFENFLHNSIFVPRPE
Insulin-like growth factor 1 receptor, sequence (P08069 741-1367 limits assumed): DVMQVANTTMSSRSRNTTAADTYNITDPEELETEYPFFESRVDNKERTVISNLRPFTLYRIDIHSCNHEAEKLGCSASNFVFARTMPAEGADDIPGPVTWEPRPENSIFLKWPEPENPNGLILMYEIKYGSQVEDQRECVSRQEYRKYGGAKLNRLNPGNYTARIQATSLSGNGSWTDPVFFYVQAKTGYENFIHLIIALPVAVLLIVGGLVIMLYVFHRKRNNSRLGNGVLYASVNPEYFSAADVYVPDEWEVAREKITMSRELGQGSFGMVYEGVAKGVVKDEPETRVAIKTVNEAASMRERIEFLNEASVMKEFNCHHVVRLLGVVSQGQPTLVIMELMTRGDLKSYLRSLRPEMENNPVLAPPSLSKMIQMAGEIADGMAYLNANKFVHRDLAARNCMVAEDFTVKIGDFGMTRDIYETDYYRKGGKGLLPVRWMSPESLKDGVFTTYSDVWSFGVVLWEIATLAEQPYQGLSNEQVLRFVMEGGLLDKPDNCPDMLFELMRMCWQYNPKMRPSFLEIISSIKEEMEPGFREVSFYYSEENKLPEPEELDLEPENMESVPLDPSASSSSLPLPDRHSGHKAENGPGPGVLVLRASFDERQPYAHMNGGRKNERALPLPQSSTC

Compound	IC50 [1]	IC50 [2]	IC50 [3]	IC50 [4]	IC50 [5]	IC50 [6]	IC50 [7]	IC50 [8]	inhibition [9]	Activity [10]	IC50 [11]	IC50 [12]
COc1cc(C2=C(c3cn(COCC[Si](C)(C)C)c4ccccc34)CNC2=O)cc(OC)c1OC	8.7 µM	22 µM	44 µM	4.5 µM	3.1 µM	5.6 µM	34 µM	26 µM	30%	–	–	–
CN[C@@H]1C[C@H]2O[C@@](C)([C@@H]1OC)n1c3ccccc3c3c4c(c5c6ccccc6n2c5c31)C(=O)NC4	–	–	–	–	–	–	–	–	–	63.9%	–	–
COc1cc(C2=C(c3cn(COCc4ccccc4)c4ccccc34)CNC2=O)cc(OC)c1OC	18 µM	–	–	9.1 µM	1.6 µM	1.7 µM	36 µM	11 µM	–	–	36 µM	> 50 µM
